Broadly, the MIC is the lowest concentration found to suppress growth.

≈ marks a conversion by molar mass, not a printed value.

Holding throughout (type): functional
Test [1] relates to Acinetobacter baumannii. Briefly: Antimicrobial activity against Acinetobacter baumannii ATCC 15151T by broth dilution test. Put shortly: (§1)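 MICs determined by broth dilution on automated Sensititre susceptibility plates or by agar dilution, interpreted per CLSI guidelines. Carbapenem MICs confirmed by Etest. E. coli ATCC 25922 and P. aeruginosa ATCC 27853 served as quality-control strains. All tests done in duplicate.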
In general terms: Broth dilution looks for growth in wells or tubes with falling amounts of substance.

Test [2] concerns Acinetobacter baumannii. The test is described as follows: Antimicrobial activity against Acinetobacter baumannii Ab290 harboring TVICU53 plasmid by broth dilution test. Summed up:
(§2)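 Recombinant plasmids were electroporated (2.5 kV, 25 µF) into electrocompetent cells harvested at exponential phase (OD600 0.5–0.7). Cells were recovered in SOC broth at 37°C for 1 h and selected on antibiotics. MICs were then read by Sensititre broth dilution or agar dilution per CLSI, with carbapenems confirmed by Etest. Tests were run in duplicate with ATCC 25922/27853 controls.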

Test [3] has as its system Acinetobacter baumannii. The test is described as follows: Antimicrobial activity against Acinetobacter baumannii Ab290 containing plasmid harboring OXA-58-4 by broth dilution test. Summed up: as §2
Test [4] concerns Escherichia coli. Briefly: Antimicrobial activity against Escherichia coli DH5alpha harboring plasmid containing OXA-58-3 by broth dilution test.
Test [5] relates to Escherichia coli. Briefly: Antimicrobial activity against Escherichia coli DH5alpha by broth dilution test.
In test [6] the test system is Acinetobacter baumannii. The test is described as follows: Antimicrobial activity against Acinetobacter baumannii Ab290 containing plasmid harboring OXA-58-3 by broth dilution test. Put shortly:
as §2

The test system of test [7] is Acinetobacter baumannii. Briefly: Antimicrobial activity against Acinetobacter baumannii Ab290 by broth dilution test. Put shortly:
as §1

Test [8] relates to Escherichia coli. The test is described as follows: Antimicrobial activity against Escherichia coli DH5alpha harboring plasmid containing OXA-58-4 by broth dilution test.
Test [9] relates to Acinetobacter baumannii. Briefly: Antimicrobial activity against Acinetobacter baumannii TVICU53 by broth dilution test. Put shortly:
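MICs by broth dilution on automated susceptibility plates, or by agar dilution, read and interpreted per CLSI guidelines; carbapenem MICs confirmed by Etest. Clinical isolate tested against a panel of aminoglycosides, β-lactams, β-lactam/inhibitor combinations, carbapenems, ciprofloxacin, chloramphenicol and trimethoprim-sulfamethoxazole. E. coli ATCC 25922 and P. aeruginosa ATCC 27853 run as quality controls. All tests done in duplicate.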

In test [10] the test system is Acinetobacter baumannii. The test is described as follows: Antimicrobial activity against Acinetobacter baumannii ATCC 15151T containing plasmid harboring OXA-58-3 by broth dilution test. Summed up: as §2

With `CC1(C)S[C@@H]2[C@H](NC(=O)[C@H](N)c3ccc(O)cc3)C(=O)N2[C@H]1C(=O)O` [AMOXICILLIN], the MIC was above 256 µg/mL in test [1]; above 256 µg/mL in test [2]; above 256 µg/mL in test [3]; above 256 µg/mL in test [4]; 8 µg/mL (≈ 21.9 µM) in [5]; above 256 µg/mL in test [6]. In addition, the minimum inhibitory concentration (MIC) in [7] is 32 µg/mL (≈ 87.6 µM); in test [8] it was above 256 µg/mL; in [9], above 256 µg/mL.

In the case of `C[C@H]1[C@H](NC(=O)/C(=N\OC(C)(C)C(=O)O)c2csc(N)n2)C(=O)N1S(=O)(=O)O` [AZTREONAM], the MIC in [10] was 128 µg/mL (≈ 294 µM); in test [1], 64 µg/mL (≈ 147 µM); in test [2], 16 µg/mL (≈ 36.7 µM); in test [4], below 0.12 µg/mL; in test [5] it was below 0.12 µg/mL; in test [6], 16 µg/mL (≈ 36.7 µM). In [9], this compound showed a minimal inhibitory concentration (MIC) of 64 µg/mL (≈ 147 µM).

As for `Cc1nnc(SCC2=C(C(=O)O)N3C(=O)[C@@H](NC(=O)Cn4cnnn4)[C@H]3SC2)s1` [CEFAZOLIN], the minimal inhibitory concentration (MIC) in test [1] is above 128 µg/mL; in [4], 8 µg/mL (≈ 17.6 µM); in test [5], 4 µg/mL (≈ 8.8 µM); in test [7], above 128 µg/mL; in test [9], above 128 µg/mL.

Regarding `CO/N=C(\C(=O)N[C@@H]1C(=O)N2C(C(=O)O)=C(COC(C)=O)CS[C@H]12)c1csc(N)n1` [CEFOTAXIME], the minimum inhibitory concentration (MIC) in test [10] was 16 µg/mL (≈ 35.1 µM); in [1] it was 16 µg/mL (≈ 35.1 µM); in test [2], 8 µg/mL (≈ 17.6 µM); in test [5], below 0.12 µg/mL; in test [6], 8 µg/mL (≈ 17.6 µM); in test [7], 8 µg/mL (≈ 17.6 µM). In addition, the MIC in [9] is 64 µg/mL (≈ 141 µM).

`CC(C)(O/N=C(\C(=O)N[C@@H]1C(=O)N2C(C(=O)[O-])=C(C[n+]3ccccc3)CS[C@H]12)c1csc(N)n1)C(=O)O` [CEFTAZIDIME]: the minimal inhibitory concentration (MIC) was 8 µg/mL (≈ 14.6 µM) in test [10]; 8 µg/mL (≈ 14.6 µM) in [1]; 4 µg/mL (≈ 7.32 µM) in test [2]; below 0.12 µg/mL in [4]; below 0.12 µg/mL in test [5]; 4 µg/mL (≈ 7.32 µM) in [6]. Besides, the results for the minimum inhibitory concentration (MIC) in test [7] and in test [9] were 4 µg/mL (≈ 7.32 µM) and 128 µg/mL (≈ 234 µM), respectively.

Consider `CO/N=C(\C(=O)N[C@@H]1C(=O)N2C(C(=O)O)=C(COC(N)=O)CS[C@H]12)c1ccco1` [CEFUROXIME], for which the MIC in test [1] was above 128 µg/mL; in test [2], 32 µg/mL (≈ 75.4 µM); in test [4] it was 4 µg/mL (≈ 9.43 µM); in test [5], 4 µg/mL (≈ 9.43 µM); in test [6], 32 µg/mL (≈ 75.4 µM); in test [7], 32 µg/mL (≈ 75.4 µM). In addition, the MIC in [9] is above 128 µg/mL.

On to `C[C@@H](O)[C@H]1C(=O)N2C(C(=O)O)=C(SCCNC=N)C[C@H]12` [IMIPENEM ANHYDROUS], for which the minimum inhibitory concentration (MIC) was 32 µg/mL (≈ 107 µM) in test [10]; 0.5 µg/mL (≈ 1.67 µM) in test [1]; 32 µg/mL (≈ 107 µM) in test [2]; 1 µg/mL (≈ 3.34 µM) in test [3]; 2 µg/mL (≈ 6.68 µM) in test [4]; 0.25 µg/mL (≈ 0.835 µM) in test [5]. Further, the MIC worked out at 64 µg/mL (≈ 214 µM) in test [6], 0.25 µg/mL (≈ 0.835 µM) in test [7], 0.25 µg/mL (≈ 0.835 µM) in [8] and 64 µg/mL (≈ 214 µM) in [9].

Regarding `C[C@@H](O)[C@H]1C(=O)N2C(C(=O)O)=C(S[C@@H]3CN[C@H](C(=O)N(C)C)C3)[C@H](C)[C@H]12` [MEROPENEM], the MIC in test [10] is 32 µg/mL (≈ 83.4 µM); in test [1] it was 0.5 µg/mL (≈ 1.3 µM); in test [2] it was 16 µg/mL (≈ 41.7 µM); in test [3] it was 0.5 µg/mL (≈ 1.3 µM); in test [5], below 0.25 µg/mL; in test [6], 16 µg/mL (≈ 41.7 µM). In addition, the MIC in test [7] is 0.25 µg/mL (≈ 0.652 µM); in [9], 16 µg/mL (≈ 41.7 µM).

On to `CC1(C)S[C@@H]2[C@H](NC(=O)[C@H](C(=O)O)c3ccsc3)C(=O)N2[C@H]1C(=O)O` [TICARCILLIN], for which the MIC was above 1020 µg/mL in test [10]; 8 µg/mL (≈ 20.8 µM) in [1]; above 1020 µg/mL in test [2]; 256 µg/mL (≈ 666 µM) in test [3]; above 1020 µg/mL in [4]; 8 µg/mL (≈ 20.8 µM) in test [5]. In addition, the minimal inhibitory concentration (MIC) was above 1020 µg/mL in test [6], 16 µg/mL (≈ 41.6 µM) in test [7], 256 µg/mL (≈ 666 µM) in test [8] and above 1020 µg/mL in test [9].

Source of the values: ChEMBL document CHEMBL1275439, “Acquisition of a plasmid-borne blaOXA-58 gene with an upstream IS1008 insertion conferring a high level of carbapenem resistance to Acinetobacter baumannii” (2008).
